Experimental data as given in article PMC2843764 (Bioorganic & medicinal chemistry letters, 2010).

Tests used:
[1] = system: serine hydrolases of the mouse brain membrane proteome; assay type: biochemical; conditions: mouse brain membrane proteome doped with RBBP9, FP-Rh probe, up to 200 µM
Summary of the method: (§1)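 Gel-based competitive ABPP. Two proteomes were used: the soluble fraction of RBBP9-transfected HEK 293T cells, and mouse brain membrane fraction doped with recombinant RBBP9. Each was preincubated 30 minutes with test compound (HEK: 20 and 200 µM; brain: a concentration series or 200 µM), then given FP-Rh (1 µM). Reactions were quenched after 10 minutes, run on SDS-PAGE and quantified by in-gel fluorescence scanning.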

[2] = target: T1, glutathione transferase omega 1 (GSTO1) (Homo sapiens, UniProt P78417); test: PS-Rh labeling of GSTO1 in MDA-MB-231 proteome; assay type: biochemical; conditions: compounds 20 µM, PS-Rh 5 µM, 1 hour
T1 sequence (P78417 1-241): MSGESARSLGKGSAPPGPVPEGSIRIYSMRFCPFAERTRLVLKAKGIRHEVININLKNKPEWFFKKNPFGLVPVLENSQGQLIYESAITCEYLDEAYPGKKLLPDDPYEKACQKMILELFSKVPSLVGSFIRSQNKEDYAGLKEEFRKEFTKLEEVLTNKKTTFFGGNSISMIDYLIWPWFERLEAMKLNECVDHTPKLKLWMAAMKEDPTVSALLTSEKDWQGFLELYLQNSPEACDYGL
Summary of the method: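 Gel-based competitive ABPP for thiol cross-reactivity. MDA-MB-231 proteome was treated with test compound (20 µM) and then labelled with the cysteine-reactive phenylsulfonate-rhodamine probe (5 µM, 1 hour). Labelled proteins were resolved on gel and read by fluorescence.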

purified RBBP9 = purified RBBP9 (Homo sapiens, UniProt O75884); test: gel-based competitive ABPP with purified RBBP9; assay type: biochemical; conditions: for RBBP9 inhibitory activity (in words): purified RBBP9, 20 µM
RBBP9 [3] = target: T2, RBBP9 (Homo sapiens, UniProt O75884); test: fluopol-ABPP screen for RBBP9 inhibition; assay type: biochemical; conditions: read-out: percent inhibition of RBBP9 in fluopol-ABPP confirmation screen
[4] = system: serine hydrolases of the HEK 293T soluble proteome; test: competitive ABPP with FP-Rh in RBBP9-transfected HEK 293T soluble proteome; assay type: biochemical; conditions: FP-Rh probe, 20 and 200 µM
Summary of the method: as §1

RBBP9 [5] = target: T2, RBBP9; test: LC-MS/MS identification of site of covalent labeling on RBBP9; conditions: trypsin digest, +138.00 Da modification
RBBP9 [6] = target: T2, RBBP9; test: reversibility of RBBP9 inhibition by gel filtration, FP-Rh labeling; assay type: biochemical; conditions: inhibitor 100 µM
Summary of the method: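 One half was reacted directly with FP-Rh. The other half was gel-filtered, then reacted with FP-Rh. Probe labelling was compared between the two halves.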

α2-adrenergic receptors = conditions: cited from earlier work
translation (ribosome) = conditions: in vitro ref 15; cited from earlier work
RBBP9 [7] = target: T2, RBBP9; conditions: ~20,000 compound fluopol-ABPP screen ref 5; cited from earlier work

Chain of purified RBBP9 (O75884 whole entry): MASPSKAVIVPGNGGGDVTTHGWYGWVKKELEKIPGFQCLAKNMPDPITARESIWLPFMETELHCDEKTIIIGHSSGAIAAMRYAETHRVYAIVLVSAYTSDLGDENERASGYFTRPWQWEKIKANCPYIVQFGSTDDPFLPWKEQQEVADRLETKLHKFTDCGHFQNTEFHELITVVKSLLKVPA
T2 sequence (O75884 whole entry): as above

COc1ccc(C(=O)ON=C2C=C(C)C(=O)C(C)=C2)cc1 [Compound 21]
selectivity for RBBP9 over other hydrolases [1]: good selectivity for RBBP9
inhibition of PS-Rh labeling of GSTO1 [2]: no longer inhibited GSTO1

C/C(=N\OC(=O)/C=C/c1ccccc1)c1nccs1 [Compound 24]
RBBP9 inhibitory activity (in words) (purified RBBP9): significantly reduced activity against RBBP9

COc1ccc(C(=O)O/N=C2/C=C(C)C(=O)C=C2C)cc1 [Compound 22]
RBBP9 inhibitory activity (in words) (purified RBBP9): loss of RBBP9 inhibitory activity

CC1=CC(=NOC(=O)/C=C/c2ccccc2)C=C(C)C1=O [Compound 4]
inhibition at 7.94 µM (RBBP9 [3]): ~80%
selectivity for RBBP9 over other hydrolases [4]: less selective for RBBP9
inhibition of PS-Rh labeling of GSTO1 [2]: potently inhibited

C/C(=N\OC(=O)C1CCCCC1)c1nccs1 [Compound 18]
fold lower IC50 than hit compound 2 (purified RBBP9; recombinant RBBP9): 3 fold
selectivity for RBBP9 over other hydrolases [4]: selective for RBBP9
selectivity for RBBP9 over other hydrolases [1]: did not inhibit any other hydrolases

C/C(=N\OC(=O)N1CCCCC1)c1nccs1 [Compound 20]
RBBP9 inhibitory activity (in words) (purified RBBP9): no inhibition of RBBP9

COc1ccc(C(=O)O/N=C(\C)c2nccs2)cc1 [Compound 3]
selectivity for RBBP9 over other hydrolases [1]: highly selective for RBBP9

C/C(=N\OC(=O)c1ccc(Cl)cc1)c1nccs1 [Compound 2]
site of covalent adduct on RBBP9 (RBBP9 [5]): adduct only on the active site serine nucleophile (Ser75)
selectivity for RBBP9 over other hydrolases [1]: highly selective for RBBP9
reversibility of blockade of FP-rhodamine RBBP9 labeling (RBBP9 [6]): not reversed by gel filtration

C/C(=N\OC(=O)c1ccc(-c2ccccc2)cc1)c1nccs1 [Compound 13]
RBBP9 inhibitory activity (in words) (purified RBBP9): completely ablating all inhibitory activity

CC[C@H]1CN2CCc3cc(OC)c(OC)cc3[C@@H]2C[C@@H]1C[C@H]1NCCc2cc(OC)c(OC)cc21 [1 (emetine), emetine]
antagonism of α2-adrenergic receptors (α2-adrenergic receptors): antagonize of α2-adrenergic receptors
inhibition of translation (translation (ribosome)): inhibit translation in vitro
mode of RBBP9 inhibition (RBBP9 [7]): reversible inhibitor of RBBP9
reversibility of blockade of FP-rhodamine RBBP9 labeling (RBBP9 [6]): reversible inhibitor

COc1ccc(C(=O)ON=C2C(C)=CC(=O)C=C2C)cc1 [Compound 23]
RBBP9 inhibitory activity (in words) (purified RBBP9): loss of RBBP9 inhibitory activity, an effect exacerbated

C/C(=N\OC(=O)c1ccc([N+](=O)[O-])cc1)c1nccs1 [Compound 12]
RBBP9 inhibitory activity (in words) (purified RBBP9): loss of RBBP9 inhibitory activity

CC(=O)O/N=C(\C)c1nccs1 [Compound 19]
RBBP9 inhibitory activity (in words) (purified RBBP9): no detectable inhibitory activity
